One block for each compound: values may come before it. The source made the active and inactive calls. No cut-off for these calls is given here.
What was measured:
[1] = biological target: T1, Signal transducer and activator of transcription 3 (Homo sapiens, UniProt P40763); assay: Inhibition of STAT3 phosphorylation at S727 residues in human A-375 cells at 10 to 25 uM after 12 hrs by Western blotting analysis; format: cell-based; conditions: dose 10-25 µM
How it was run: (§1)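 Cells lysed in M-PER after 12 h drug exposure (overnight per text); 60 µg total protein run on 10% SDS-PAGE, transferred to PVDF, probed overnight at 4 °C with phospho-specific antibodies. Panel lines (U87-MG, MDA-MB-468, MIA PaCa-2, NCI-H157, A549) given 25 µM; A375 given 0, 5, 10, 25 µM. Actin and/or vinculin loading controls.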

[2] = biological target: Signal transducer and activator of transcription 3 (Mus musculus) (UniProt P42227); assay: Inhibition of EGF-induced STAT3 phosphorylation in MEF assessed as reduction in STAT3 nuclear translocation preincubated overnight followed by EGF stimulation and measured after 30 mins by DAPI staining based immunofluorescence assay; conditions: dose 5-50 µM
How it was run: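 MEF cells (2000/well) were allowed to adhere for 24 h, then held overnight in serum-free medium with inhibitor doses. They were stimulated with full RPMI containing 100 nM EGF for 30 min, then fixed in 4% paraformaldehyde and permeabilized. Cells were immunostained for STAT3 (Alexa Fluor 488) with DAPI nuclear counterstain and nuclear STAT3 was quantified by imaging; three independent experiments.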

CCRF-CEM = assay: Anticancer activity against human CCRF-CEM cells assessed as cell growth inhibition at 10 uM measured after 48 hrs by SRB assay relative to control; format: functional; conditions: read-out: GI
How it was run: (§2)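 NCI 60-cell-line screen. Cells in RPMI with 5% FBS were plated at 5,000–40,000 cells/well by doubling time and preincubated 24 h at 37 °C. Compound was added at a single 10 µM for 48 h, then cells were fixed with cold TCA (10% final) and stained with 0.4% SRB. Absorbance at 515 nm gave percent growth versus untreated control and time-zero cells.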

UACC-62 = assay: Anticancer activity against human UACC-62 cells assessed as cell growth inhibition at 10 uM measured after 48 hrs by SRB assay relative to control; format: functional; conditions: read-out: GI; how it was run: as §2
[3] = biological target: T1, Signal transducer and activator of transcription 3; assay: Inhibition of STAT3 phosphorylation at Y705 residues in human NCI-H157 cells at 25 uM after 12 hrs by Western blotting analysis; format: cell-based; how it was run: as §1
[4] = biological target: T1, Signal transducer and activator of transcription 3; assay: Inhibition of STAT3 phosphorylation at Y705 residues in human A549 cells at 25 uM after 12 hrs by Western blotting analysis; format: cell-based; how it was run: as §1
[5] = biological target: T1, Signal transducer and activator of transcription 3; assay: Inhibition of STAT3 phosphorylation at Y705 residues in human A-375 cells at 5 to 10 uM after 12 hrs by Western blotting analysis; format: cell-based; conditions: dose 5-10 µM; how it was run: as §1
[6] = biological target: T1, Signal transducer and activator of transcription 3; assay: Inhibition of STAT3 phosphorylation at S727 residues in human MIA PaCa-2 cells at 25 uM after 12 hrs by Western blotting analysis; format: cell-based; how it was run: as §1
[7] = biological target: T1, Signal transducer and activator of transcription 3; assay: Inhibition of STAT3 phosphorylation at S727 residues in human NCI-H157 cells at 25 uM after 12 hrs by Western blotting analysis; format: cell-based; how it was run: as §1
[8] = biological target: T1, Signal transducer and activator of transcription 3; assay: Inhibition of STAT3 phosphorylation at S727 residues in human A549 cells at 25 uM after 12 hrs by Western blotting analysis; format: cell-based; how it was run: as §1
[9] = biological target: T1, Signal transducer and activator of transcription 3; assay: Inhibition of STAT3 phosphorylation at S727 residues in human A-375 cells at 5 to 10 uM after 12 hrs by Western blotting analysis; format: cell-based; conditions: dose 5-10 µM; how it was run: as §1
[10] = biological target: Proto-oncogene tyrosine-protein kinase Src (Homo sapiens) (UniProt P12931); assay: Inhibition of SRC phosphorylation in human NCI-H157 cells at 25 uM after 12 hrs by Western blotting analysis; format: cell-based; how it was run: as §1
A-375 = assay: Antiproliferative activity against human A-375 cells measured after 48 hrs by MTS assay; format: functional, cell-based
How it was run: (§3)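 Cells were exposed to a dose range of inhibitor for 48 h, and viability was read by MTS assay in triplicate. GI50 was taken as the concentration giving 50% growth inhibition, averaged from three independent experiments. A375 was cultured in RPMI-1640 with Glutamax. A549 and NCI-H157 were kept in RPMI-1640, and MIA PaCa-2 and U87-MG in DMEM.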

MIA PaCa-2 = assay: Antiproliferative activity against human MIA PaCa-2 cells measured after 48 hrs by MTS assay; format: functional, cell-based; how it was run: as §3
MEL1617 [11] = assay: Antiproliferative activity against human MEL1617 cells measured after 48 hrs by MTS assay; format: functional, cell-based; how it was run: as §3
451Lu [12] = assay: Antiproliferative activity against human SB-590885-sensitive 451Lu cells assessed as reduction in cell viability measured after 48 hrs by MTS assay; format: functional
How it was run: (§4)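 Melanoma lines were grown in RPMI-1640 with Glutamax at 37 °C and 5% CO2. The resistant 451 Lu-R and MEL 1617-R sublines were maintained with 1 µM PLX4720. Cells were incubated with vehicle or inhibitor over a dose range, and viability was read by MTS assay in triplicate.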

[13] = biological target: T1, Signal transducer and activator of transcription 3; assay: Inhibition of IL-6 induced STAT3 activation in human A-375 cells preincubated for overnight followed by IL-6 addition and measured after 30 mins by Western blot analysis; format: cell-based
How it was run: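 A375 cells were held overnight in serum-free medium with inhibitor doses, then stimulated in full medium with 25 ng/mL IL-6 for 30 min. Lysates were immunoblotted for STAT3 pY705/pS727 and Cyclin D1.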

MEL1617 [14] = assay: Antiproliferative activity against human SB-590885-sensitive MEL1617 cells assessed as reduction in cell viability measured after 48 hrs by MTS assay; format: functional, cell-based; how it was run: as §4
451Lu [15] = assay: Induction of apoptosis in human SB-590885-sensitive 451Lu cells assessed as increase in cleaved PARP expression measured after 12 hrs by Western blot analysis; format: functional
How it was run: (§5)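 Sensitive and resistant 451 Lu cells were exposed to a dose range for 12 h before lysis. PARP, cleaved PARP and caspase-7 were detected by western blot against a vinculin loading control; repeated twice.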

451Lu [16] = assay: Induction of apoptosis in human SB-590885-resistant 451Lu cells assessed as increase in cleaved PARP expression measured after 12 hrs by Western blot analysis; format: functional; how it was run: as §5
451Lu [17] = assay: Induction of apoptosis in human SB-590885-sensitive 451Lu cells assessed as increase in cleaved caspase-7 expression measured after 12 hrs by Western blot analysis; format: functional; how it was run: as §5
451Lu [18] = assay: Induction of apoptosis in human SB-590885-resistant 451Lu cells assessed as increase in cleaved caspase-7 expression measured after 12 hrs by Western blot analysis; format: functional; how it was run: as §5

T1 sequence (P40763 whole entry): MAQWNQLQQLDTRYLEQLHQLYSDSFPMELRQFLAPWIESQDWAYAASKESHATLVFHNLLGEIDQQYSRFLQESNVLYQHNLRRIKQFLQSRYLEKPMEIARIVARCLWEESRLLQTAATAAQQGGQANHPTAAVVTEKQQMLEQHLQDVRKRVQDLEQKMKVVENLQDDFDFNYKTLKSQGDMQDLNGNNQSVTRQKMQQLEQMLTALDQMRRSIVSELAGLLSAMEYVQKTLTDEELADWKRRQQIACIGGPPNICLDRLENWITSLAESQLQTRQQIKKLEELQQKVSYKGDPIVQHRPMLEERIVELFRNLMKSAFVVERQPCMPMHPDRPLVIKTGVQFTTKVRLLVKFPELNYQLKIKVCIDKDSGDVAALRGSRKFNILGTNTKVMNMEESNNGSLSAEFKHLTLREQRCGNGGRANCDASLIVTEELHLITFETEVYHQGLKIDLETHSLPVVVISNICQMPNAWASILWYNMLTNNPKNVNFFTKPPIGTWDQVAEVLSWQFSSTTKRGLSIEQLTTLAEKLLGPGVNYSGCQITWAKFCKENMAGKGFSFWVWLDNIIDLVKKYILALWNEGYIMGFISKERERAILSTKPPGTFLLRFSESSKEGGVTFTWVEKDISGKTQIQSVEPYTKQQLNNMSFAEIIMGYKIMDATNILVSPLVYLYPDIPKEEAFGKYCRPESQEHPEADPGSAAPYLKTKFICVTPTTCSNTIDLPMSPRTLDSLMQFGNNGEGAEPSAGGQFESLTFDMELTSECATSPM
Signal transducer and activator of transcription 3 (Mus musculus), sequence (P42227 whole entry): as the sequence (P40763 whole entry) above, with E760D counted along it
Proto-oncogene tyrosine-protein kinase Src (Homo sapiens), sequence (P12931 2-536 limits assumed): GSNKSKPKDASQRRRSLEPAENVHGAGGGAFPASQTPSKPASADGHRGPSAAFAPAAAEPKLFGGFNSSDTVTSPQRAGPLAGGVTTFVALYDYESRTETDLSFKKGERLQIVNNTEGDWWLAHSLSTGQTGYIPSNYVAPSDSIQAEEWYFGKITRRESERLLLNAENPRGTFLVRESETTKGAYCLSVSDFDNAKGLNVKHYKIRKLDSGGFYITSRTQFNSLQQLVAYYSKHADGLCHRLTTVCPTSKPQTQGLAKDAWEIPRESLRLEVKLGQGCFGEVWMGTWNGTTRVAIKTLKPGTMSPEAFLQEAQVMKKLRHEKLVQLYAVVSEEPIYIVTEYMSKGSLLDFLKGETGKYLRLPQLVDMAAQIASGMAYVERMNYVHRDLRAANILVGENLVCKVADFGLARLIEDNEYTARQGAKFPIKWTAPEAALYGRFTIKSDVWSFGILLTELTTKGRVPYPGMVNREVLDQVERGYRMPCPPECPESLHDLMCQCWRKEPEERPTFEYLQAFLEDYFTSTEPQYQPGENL

inhibition [1]: Active | inhibition [2]: Dose-dependent effect
Structure (SMILES): C=CCn1c(SCC(=O)Nc2ccc(/C(C)=N\O)cc2)nnc1-c1cc(-c2ccc(Cl)cc2)nc2ccccc12

inhibition [3]: Active | inhibition [4]: Active | inhibition [5]: Active | inhibition [6]: Active | inhibition [7]: Active | inhibition [8]: Active | inhibition [9]: Active | inhibition [10]: inactive | inhibition [13]: Dose-dependent effect
Structure (SMILES): C=CCn1c(SCC(=O)Nc2ccc(/C(C)=N\O)cc2)nnc1-c1cc(-c2ccccc2)nc2ccccc12
inhibition of growth at 10 µM (CCRF-CEM): 76% | inhibition of growth at 10 µM (UACC-62): 76% | Activity (A-375): Active | Activity (MIA PaCa-2): Active | Activity (MEL1617 [11]): Active | Activity (451Lu [12]): Dose-dependent effect | Activity (MEL1617 [14]): Dose-dependent effect | Activity (451Lu [15]): Dose-dependent effect | Activity (451Lu [16]): Dose-dependent effect | Activity (451Lu [17]): Dose-dependent effect | Activity (451Lu [18]): Dose-dependent effect

— ChEMBL document CHEMBL4715843, “NO-releasing STAT3 inhibitors suppress BRAF-mutant melanoma growth” (Eur J Med Chem, 2020)
